Screens from PubChem.
A selection: hits, their analogues and other compounds. The true share with any hit is near 2.1%.
APJ ag – agonists of human apelin receptor APJ, primary screen, CHO-K1 cells, PathHunter beta-arrestin, luminescence | 0% DMSO wells, 100% apelin | activation, % at 20 µM | 330,000 tested, 0.11% active;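 active = activation more than six SD over the plate average, tested at 20 µM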
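system = engineered CHO-K1 APJ arrestin reporter cells | input = 1000 cells per well | timing = overnight seeding, 90 min compound at 25 °C, 1 h detection | measured by = enzyme-fragment complementation luminescence | read-out = beta-arrestin recruitment to APJ as agonist activity, luminescent signal | control set = negative DMSO alone, positive Apelin-13 at 10 nM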
HTR2A ag – mouse Htr2a agonists via beta-arrestin recruitment, primary screen, cell-based, luminescence; CHO-K1 mHTR2A beta-arrestin complementation; percent of 30 µM serotonin response; 360,000 tested, 0.66% active; 5-hydroxytryptamine receptor 2A (Mus musculus), P35363; activation, % at 7.6 µM;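 active = activation above a run cutoff, the mean activation of all tested compounds plus 3 SD, cut at about 14% in these data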
Target sequence (P35363 whole entry, looked up): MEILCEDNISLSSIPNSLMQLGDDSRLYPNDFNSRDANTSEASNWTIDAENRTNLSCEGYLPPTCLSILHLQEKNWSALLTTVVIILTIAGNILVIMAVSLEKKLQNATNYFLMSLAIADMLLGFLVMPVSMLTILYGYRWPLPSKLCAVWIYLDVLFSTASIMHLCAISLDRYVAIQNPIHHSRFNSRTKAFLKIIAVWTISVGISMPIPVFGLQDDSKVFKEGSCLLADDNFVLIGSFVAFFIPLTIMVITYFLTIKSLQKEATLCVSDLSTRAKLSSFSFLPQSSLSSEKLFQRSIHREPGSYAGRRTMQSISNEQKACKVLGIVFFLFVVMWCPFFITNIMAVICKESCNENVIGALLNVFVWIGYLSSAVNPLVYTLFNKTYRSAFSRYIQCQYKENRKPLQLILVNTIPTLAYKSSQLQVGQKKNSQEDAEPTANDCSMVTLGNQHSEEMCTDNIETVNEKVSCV
EBI2 block – EBI2 receptor antagonists, beta-arrestin recruitment, primary screen, cell-based, luminescence, 7a,25-OHC stimulation, uHTS; 7a,25-OHC stimulated; inhibition, % at 5 µM; 360,000 tested, 0.81% active; AID 651636, 2012; in the data active = inhibition above about 38%;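 also: enzyme fragment complementation signal reports receptor beta-arrestin coupling in cells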
CXCR6 block – CXCR6 receptor inhibitors, primary screen, cell-based, beta-arrestin, luminescence, CHO-K1 PathHunter, 1536-well | C-X-C chemokine receptor type 6 (Homo sapiens), O00574 | inhibition, % at 20 µM | 360,000 tested, 0.36% active | AID 602244, 2012; in the data active = inhibition above about 34%, passing the limit was not always enough;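 also: antagonist mode with CXCL16 agonist at 10 nM final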
APJ antagonist – antagonists of human apelin receptor APJ, primary screen, CHO-K1 cells, beta-arrestin complementation, luminescence; 330,000 tested, 0.32% active; P35414; AID 2521, 2010; inhibition, % at 20 µM;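 active = inhibition above about 40% at 20 µM, limit read from the data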;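 also: cells challenged with 10 nM apelin-13 agonist together with compound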
CCR6 antag – CCR6 receptor antagonists, primary screen, cell-based, CHO-K1, luminescence, beta-arrestin, uHTS; CHO-K1 CCR6 PathHunter beta-arrestin, CCL20-stimulated; inhibition, % at 20 µM; 340,000 tested, 0.49% active;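 active = compounds whose inhibition of the agonist-driven luminescence signal at 20 µM reaches about 50%, limit read from the data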;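 also: cells stimulated with CCL20 at 14 nM final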
EBI2 antag conf – EBI2 antagonist hit retest, beta-arrestin, confirmation, cell-based, single concentration, luminescence, 7a,25-OHC stimulation; shares compounds with EBI2 block; 7a,25-OHC antagonism; 2,400 tested, 29% active; AID 651997, 2013; inhibition, % at 5 µM;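 active = inhibition of at least 50%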
EBI2 agonist – EBI2 agonist activity of antagonist hits, confirmation, counter-screen for EBI2 antagonist project, cell-based, single concentration, agonist mode, luminescence; shares compounds with EBI2 block; EBI2-expressing cells, 60 min; 0% vehicle, 100% 7α,25-dihydroxycholesterol control; activation, % at 5 µM; 2,400 tested, under 10 active;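 active = activation of at least 50%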
bGal cs – E. coli beta-galactosidase enzyme inhibition, confirmation, counter-screen for EBI2 antagonist project, biochemical, luminescence, single concentration | shares compounds with EBI2 block | purified beta-galactosidase, luminescent Galacton Star, 15 min | inhibition, % at 5 µM | 2,400 tested, 1% active;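 active = replicate-average signal at least 3 plate SD below neutral wells, shown as high inhibition, flagging enzyme-inhibiting false positives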;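 also: higher means stronger loss of beta-gal luminescence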
Of the large screens only hits and unclear results are named; the others gave an inactive call (follow-up assays come after a bar, where shown).

Cc1cc(C(=O)Nc2cccnc2)no1	none
COc1ccc(-c2c(C)nn3c(N4CCN(Cc5ccccc5)CC4)cc(C)nc23)cc1OC	none
O=C(NNc1c2ccccc2nc2ccccc12)c1ccccc1O	none
O=C(c1cc2cc(F)ccc2[nH]1)N1CCN(c2cccc(Cl)c2)CC1	EBI2 block 61 | EBI2 antag conf inactive | EBI2 agonist inactive | bGal cs inactive
O=C(CC(c1ccccc1)c1cc(Cl)ccc1O)NCCCN1CCOCC1 (configuration not stated)	none
O=C(Cn1nnc(-c2ccccc2)n1)N/N=C/c1cc([N+](=O)[O-])ccc1O	EBI2 block 55 | EBI2 antag conf inactive | EBI2 agonist inactive | bGal cs inactive
CC1CCCN(C(=O)CNS(=O)(=O)c2cccs2)C1 (configuration not stated)	none
O=S(=O)(c1ccccc1)N1CCN(S(=O)(=O)c2ccc(F)cc2)CC1	none
Cc1cc(C)c(S(=O)(=O)NCc2nc3nc(C)cc(C)n3n2)c(C)c1	none
Cc1ccc(CNC(=O)c2ccc(N3CCCC3=O)cc2)cc1	EBI2 block 62.7 | EBI2 antag conf inactive | EBI2 agonist inactive | bGal cs inactive
Cc1ccccc1Cn1nnc(C(=O)Nc2cccc(C)c2C)c1N	EBI2 block 43 | EBI2 antag conf inactive | EBI2 agonist inactive | bGal cs inactive
Cc1cc(OCC(=O)N2CCN(c3ccccn3)CC2)c(C)cc1Br	EBI2 block 53.1 | EBI2 antag conf inactive | EBI2 agonist inactive | bGal cs inactive
O=C(/C=C\c1cccs1)N1CCN(Cc2ccc3c(c2)OCO3)CC1	EBI2 block 75 | EBI2 antag conf 54 | EBI2 agonist inactive | bGal cs inactive
COc1ccccc1-c1cc(C(=O)N2CCN(S(=O)(=O)c3ccc(C)cc3)CC2)[nH]n1	EBI2 block 61.5 | EBI2 antag conf inactive | EBI2 agonist inactive | bGal cs inactive
O=C(c1cc2ccccc2o1)N1CCN(S(=O)(=O)c2ccc(F)c(F)c2F)CC1	EBI2 block 89 | EBI2 antag conf 71 | EBI2 agonist inactive | bGal cs inactive
O=C(Nc1cccnc1)/C(N=Nc1c(Cl)cccc1Cl)=C(\O)c1ccccc1	EBI2 block 50.9 | EBI2 antag conf inactive | EBI2 agonist inactive | bGal cs inactive
COc1ccccc1N1CCN(C(=O)c2cc3c(s2)-c2ccccc2OC3)CC1	EBI2 block 85 | EBI2 antag conf 82 | EBI2 agonist inactive | bGal cs inactive
O=C1C=CN2CCOCC2C1 (configuration not stated)	none
O=C(CCc1c[nH]c2ccccc12)NCCc1ccc(Cl)cc1	EBI2 block 49.2 | EBI2 antag conf inactive | EBI2 agonist inactive | bGal cs inactive
CCOc1ccc(-c2cn(-c3ccc(OC)cc3)c(SC)n2)cc1	EBI2 block 65 | EBI2 antag conf inactive | EBI2 agonist inactive | bGal cs inactive
COc1ccc(-c2cc(-c3nnc(COC(=O)c4ccc(O)cc4)o3)c3ccccc3n2)cc1OC	EBI2 block 46 | EBI2 antag conf inactive | EBI2 agonist inactive | bGal cs inactive
O=C(CC(=O)Nc1cc(Cl)ccc1Cl)Nc1cc(Cl)ccc1Cl	none
Cc1cc(C)cc(N(CCC#N)C(=O)CSc2nc3ccccc3c(=O)[nH]2)c1	none
CC(OC(=O)[C@@H]1CCCN1C(=O)c1cccs1)C(=O)Nc1cccc([N+](=O)[O-])c1 (some centres not stated)	none
O=C(c1ccco1)N1CCN(CC(O)COc2ccc(Br)cc2)CC1 (configuration not stated)	EBI2 block 51.0 | EBI2 antag conf inactive | EBI2 agonist inactive | bGal cs inactive
C=CCN1C(=O)/C(=C/c2ccccc2)S/C1=N/c1nccs1	EBI2 block 57 | EBI2 antag conf inactive | EBI2 agonist inactive | bGal cs inactive
CCOc1ccc(N=CNc2ccc(OCC)cc2)cc1	EBI2 block 56 | EBI2 antag conf inactive | EBI2 agonist inactive | bGal cs inactive
CC(C)(C)OC(=O)C[C@H]1C/C=C\C[C@H](CC(=O)N[C@@H](CO)Cc2ccccc2)C(=O)N[C@H](C(C)(C)C)COC1=O	none
O=C(C(=O)N1CCN(C(=O)c2ccco2)CC1)c1cc2ccccc2o1	none (no result: APJ ag, CXCR6 block, APJ antagonist, CCR6 antag)
CCOC(=O)C1=C[C@@H](C(C)(C)C)N(S(=O)(=O)c2ccc(C)cc2)[C@H]1c1ccc(C#N)cc1	EBI2 block 42.0 (no result: APJ ag, APJ antagonist, CCR6 antag) | EBI2 antag conf inactive | EBI2 agonist inactive | bGal cs inactive
Cc1ccc(S(=O)(=O)N[C@H](C(=O)OCC(=O)N2N=C(c3ccc(Cl)cc3)CC2c2ccco2)C(C)C)cc1 (some centres not stated)	EBI2 block 44 | EBI2 antag conf 53 | EBI2 agonist inactive | bGal cs inactive
COc1ccc(-c2nnc3n2N=C(C)CS3)cc1	none
CCN1/C(=C\c2ccc3cc(C)ccc3[n+]2CC)Sc2cc(C)c(C)cc21	none (no result: APJ ag, APJ antagonist)
COc1ccc(/C=C2\SC(c3ccc(C)cc3)=NC2=O)cc1OC	none
CC(C)c1ccc(C(=O)NCc2ccc(Cl)cc2)cc1	EBI2 block 61.1 | EBI2 antag conf inactive | EBI2 agonist inactive | bGal cs inactive
COc1ccc(NC(=S)Nc2cc(C(F)(F)F)ccc2F)cc1	EBI2 block 43 | EBI2 antag conf inactive | EBI2 agonist inactive | bGal cs inactive
O=C(COC(=O)COc1cccc(C(F)(F)F)c1)Nc1ccc(N2CCOCC2)cc1	none
